Reference: ChEMBL document CHEMBL1914305, “Synthesis and structure-activity evaluation of isatin-β-thiosemicarbazones with improved selective activity toward multidrug-resistant cells expressing P-glycoprotein” (J Med Chem, 2011)
In brackets after ≈: the same amount, converted by molar mass. Activity calls are given as the source filed them. No cut-off for these calls is given here.

Key:
[1] = Selectivity ratio of IC50 for human KB-3-1 cells to IC50 for human KBV1 cells selected at 1 ug/mL vinblastine; type: functional
How it was run: (§1)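 Selectivity ratio: IC50 in the parental or empty-vector cells divided by IC50 in the P-gp-expressing cells (KB-V1, or ABCB1-transfected LLC-PK1). MTT assay: 4000 cells/well established for 24 h, then 72 h exposure to serially diluted drug at 37 °C, 5% CO2. MTT for 4 h, acidified ethanol lysis, A570 corrected at A690. IC50 is the concentration giving 50% of untreated absorbance, from at least three experiments.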

LLC-PK1 [2] = experiment: Cytotoxicity against pig LLC-PK1 cells transfected with empty vector after 72 hrs by MTT assay; type: cell-based; conditions: Sus scrofa, LLC-PK1, 72 h
How it was run: (§2)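 LLC-PK1 empty-vector lines grown in M199 with 10% FBS; transfected lines also in 0.5 mg/mL G418. MTT assay: 4000 cells/well for 24 h, then serially diluted drug for 72 h at 37 °C, 5% CO2. MTT 4 h, acidified ethanol, A570 minus 690 nm. IC50 is 50% of untreated absorbance. Triplicate wells, three experiments.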

[3] = Cytotoxicity against P-gp expressing human KBV1 revertant cells after 72 hrs by MTT assay; type: functional, cell-based; conditions: KB-V1, 72 h, in the assay text read “P-gp-negative” for “P-gp expressing”
How it was run: (§3)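 Grown in DMEM with 10% FBS. MTT assay: 4000 cells/well, 24 h settling, serial dilutions of drug, 72 h at 37 °C in 5% CO2. MTT in IMDM 4 h, then acidified ethanol 15 min, A570 with 690 nm background. IC50 is the concentration reducing absorbance to 50% of untreated control. Three experiments in triplicate. KB-V1-R comes from KB-V1 grown long-term drug-free.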

[4] = Aqueous solubility of the compound; type: physicochemical; conditions: buffer
[5] = Cytotoxicity against P-gp-negative human KB-3-1 cells after 72 hrs by MTT assay in presence of 100 nM TQR; conditions: KB 3-1, 72 h
[6] = Selectivity ratio of IC50 for pig LLC-PK1 cells transfected with empty vector to IC50 for pig LLC-PK1 cells; type: ADME, cell-based, Sus scrofa; conditions: read-out: Ratio IC50; how it was run: as §1
NCI-H460 [7] = experiment: Cytotoxicity against ABCG2-expressing human H460 cells at 10 to 20 uM after 72 hrs by MTT assay in presence of ABCG2 substrate 5 uM mitoxantrone; type: functional, cell-based
KB-V1 = experiment: Cytotoxicity against P-gp expressing human KBV1 cells after 72 hrs by MTT assay in presence of 4 uM P-gp substrate Rh123; type: functional, cell-based
[8] = Cytotoxicity against human KB-3-1 cells after 72 hrs by MTT assay; type: functional, cell-based; conditions: KB 3-1, 72 h
How it was run: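 Grown in DMEM with 10% FBS. MTT assay: 4000 cells/well, 24 h settling, serial dilutions of drug, 72 h at 37 °C in 5% CO2. MTT in IMDM 4 h, then acidified ethanol 15 min, A570 with 690 nm background. Three experiments in triplicate. KB-V1-R comes from KB-V1 grown long-term drug-free.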

[9] = Cytotoxicity against P-gp expressing human KBV1 cells after 72 hrs by MTT assay in presence of 100 nM TQR; conditions: KB-V1, 72 h
LLC-PK1 [10] = experiment: Cytotoxicity against pig LLC-PK1 cells after 72 hrs by MTT assay; type: cell-based; conditions: Sus scrofa, LLC-PK1, 72 h; how it was run: as §2
[11] = Cytotoxicity against vinblastine-selected human KBV1 cells after 72 hrs by MTT assay; type: functional, cell-based; conditions: KB-V1, 72 h; how it was run: as §3
NCI-H460 [12] = experiment: Cytotoxicity against ABCG2-expressing human H460 cells at 10 uM after 72 hrs by MTT assay; type: functional, cell-based

**Q.** Which “Ratio IC50” value [1] does the source give for `CC(C)(C)c1ccc(NC(=S)N/N=C2\C(=O)Nc3ccccc32)cc1` here?
**A.** 14.8

**Q.** And the IC50 (LLC-PK1 [2])?
**A.** 29.3 µM

**Q.** What about the IC50 [3] of the same molecule?
**A.** 6.5 µM

**Q.** What about the solubility [4] of the same molecule?
**A.** 0.8 µg/mL (≈ 2.27 µM)

**Q.** What about the IC50 [5] of the same molecule?
**A.** 14.3 µM

**Q.** And the selectivity ratio [6]?
**A.** 10.1

**Q.** And the Activity (NCI-H460 [7])?
**A.** Active

**Q.** And the Activity (KB-V1)?
**A.** Active

**Q.** What about the IC50 [8] of the same molecule?
**A.** 8.13 µM

**Q.** What about the IC50 [9] of the same molecule?
**A.** 8.41 µM

**Q.** And the IC50 (LLC-PK1 [10])?
**A.** 2.89 µM

**Q.** And the IC50 [11]?
**A.** 0.71 µM

**Q.** And the Activity (NCI-H460 [12])?
**A.** Active

**Q.** Which “Ratio IC50” value [1] does the source give for `O=C1Nc2ccccc2/C1=N/NC(=S)Nc1ccc(Oc2ccccc2)cc1` here?
**A.** 3.4

**Q.** What about the IC50 [8] of the same molecule?
**A.** 5.72 µM

**Q.** And the IC50 [11]?
**A.** 1.67 µM

**Q.** For `CC(C)NC(=S)N/N=C1\C(=O)Nc2ccccc21`, which “Ratio IC50” value [1] is on record?
**A.** 3.8

**Q.** What about the IC50 [8] of the same molecule?
**A.** 39.3 µM

**Q.** And the IC50 [11]?
**A.** 10.2 µM

**Q.** What does the source list for `O=C1Nc2ccccc2/C1=N/NC(=S)Nc1ccc(F)cc1`?
**A.** Ratio IC50 [1]: 7.4; IC50 [8]: 14.2 µM; IC50 [11]: 1.92 µM

**Q.** What does the source list for `O=C1Nc2ccccc2/C1=N/NC(=S)Nc1cccc(Cl)c1`?
**A.** Ratio IC50 [1]: 2.9; IC50 [8]: 1.87 µM; IC50 [11]: 0.64 µM

**Q.** For `CN(C)c1ccc(NC(=S)N/N=C2\C(=O)Nc3ccccc32)cc1`, which “Ratio IC50” value [1] is on record?
**A.** 3

**Q.** And the IC50 [8]?
**A.** 6.95 µM

**Q.** And the IC50 [11]?
**A.** 2.32 µM

**Q.** For `Cc1ccc(NC(=S)N/N=C2\C(=O)Nc3ccccc32)cc1`, which “Ratio IC50” value [1] is on record?
**A.** 9.2

**Q.** What about the IC50 [8] of the same molecule?
**A.** 24 µM

**Q.** What about the IC50 [11] of the same molecule?
**A.** 2.6 µM

**Q.** Which “Ratio IC50” value [1] does the source give for `O=C1Nc2ccccc2/C1=N/NC(=S)Nc1ccc(C(F)(F)F)cc1` here?
**A.** 4.1

**Q.** What about the IC50 [8] of the same molecule?
**A.** 8.59 µM

**Q.** What about the IC50 [11] of the same molecule?
**A.** 2.1 µM

**Q.** For `CNC(=S)N/N=C1\C(=O)Nc2ccccc21`, which “Ratio IC50” value [1] is on record?
**A.** 1.8

**Q.** What about the IC50 [8] of the same molecule?
**A.** 35.3 µM

**Q.** What about the IC50 [11] of the same molecule?
**A.** 19.4 µM

**Q.** With `Cc1ccc(NC(=S)N/N=C2\C(=O)Nc3ccccc32)cc1C` as the molecule, how does the “Ratio IC50” value [1] read?
**A.** 2

**Q.** What about the IC50 [8] of the same molecule?
**A.** 4.37 µM

**Q.** What about the IC50 [11] of the same molecule?
**A.** 2.2 µM

**Q.** Which “Ratio IC50” value [1] does the source give for `O=C1Nc2ccccc2/C1=N/NC(=S)Nc1ccccc1Cl` here?
**A.** 1.9

**Q.** What about the IC50 [8] of the same molecule?
**A.** 2.22 µM

**Q.** What about the IC50 [11] of the same molecule?
**A.** 1.17 µM

**Q.** Which results are given for `CCCC1CCC(c2ccc(NC(=S)N/N=C3\C(=O)Nc4ccccc43)cc2)CC1` (stereo not drawn)?
**A.** Ratio IC50 [1]: 1.6; IC50 [8]: 17.5 µM; IC50 [11]: 11 µM

**Q.** Which results are given for `O=C1Nc2ccccc2/C1=N/NC(=S)Nc1ccc(O)cc1`?
**A.** Ratio IC50 [1]: 1.7; IC50 [8]: 35.8 µM; IC50 [11]: 21.6 µM

**Q.** For `CCc1ccc(NC(=S)N/N=C2\C(=O)Nc3ccccc32)cc1`, which “Ratio IC50” value [1] is on record?
**A.** 3

**Q.** What about the IC50 [8] of the same molecule?
**A.** 4.05 µM

**Q.** And the IC50 [11]?
**A.** 1.34 µM

**Q.** Which “Ratio IC50” value [1] does the source give for `O=C1Nc2ccccc2/C1=N/NC(=S)NC12CC3CC(CC(C3)C1)C2` here?
**A.** 3.1

**Q.** What about the IC50 [8] of the same molecule?
**A.** 3.16 µM

**Q.** And the IC50 [11]?
**A.** 1.02 µM

**Q.** Which “Ratio IC50” value [1] does the source give for `O=C1Nc2ccccc2/C1=N/NC(=S)Nc1c(F)cc(F)cc1F` here?
**A.** 5.3

**Q.** What about the IC50 [8] of the same molecule?
**A.** 38.4 µM

**Q.** And the IC50 [11]?
**A.** 7.28 µM
